Compound activity deposited in PubChem by several laboratories.
Rows were chosen to be rich in hits. Some 2.9% of all compounds tested hit in one or more screens of this group.
MIN6 prolif: inducers of beta-cell replication in MIN6 cells; MIN6 cells proliferation, ATPlite luminescence, 48 h; cells starved in 0.2% serum; 100% = growth in 10% serum; proliferation, % at 10 µM; 330,000 compounds, 0.29% hits; AID 2380;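 active = compounds whose signal lies at least 3.5 SD above the mean of all wells on their plate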
PG9 binder: PG9 antibody binding by small molecule. 360,000 compounds, 0.43% hits. TR-FRET gp120-PG9 antibody binding. AID 624416. inhibition, % at 6.7 µM; in the data active = inhibition above about 8.5%
hiPSC survival: increases survival of single human iPS cells | 360,000 compounds, 0.044% hits | hiPSC single-cell survival, ATPlite luminescence; 100% = ROCK inhibitor wells, 0% = DMSO | survival enhancement, % at 20 µM | AID 602274; in the data active = survival enhancement above about 18%;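 note: cells exposed to compounds for 16 hours before the ATP read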
Rev-erbA mod: Rev-erb alpha (human) modulation; Rev-erbα–FITC-DNA binding, fluorescence polarization, 90 min; activity, % at 10 µM; 370,000 compounds, 0.79% hits;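 active = activity above about 14%, limit read from the data; passing the limit was not always enough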
Target sequence (P20393 whole entry, looked up): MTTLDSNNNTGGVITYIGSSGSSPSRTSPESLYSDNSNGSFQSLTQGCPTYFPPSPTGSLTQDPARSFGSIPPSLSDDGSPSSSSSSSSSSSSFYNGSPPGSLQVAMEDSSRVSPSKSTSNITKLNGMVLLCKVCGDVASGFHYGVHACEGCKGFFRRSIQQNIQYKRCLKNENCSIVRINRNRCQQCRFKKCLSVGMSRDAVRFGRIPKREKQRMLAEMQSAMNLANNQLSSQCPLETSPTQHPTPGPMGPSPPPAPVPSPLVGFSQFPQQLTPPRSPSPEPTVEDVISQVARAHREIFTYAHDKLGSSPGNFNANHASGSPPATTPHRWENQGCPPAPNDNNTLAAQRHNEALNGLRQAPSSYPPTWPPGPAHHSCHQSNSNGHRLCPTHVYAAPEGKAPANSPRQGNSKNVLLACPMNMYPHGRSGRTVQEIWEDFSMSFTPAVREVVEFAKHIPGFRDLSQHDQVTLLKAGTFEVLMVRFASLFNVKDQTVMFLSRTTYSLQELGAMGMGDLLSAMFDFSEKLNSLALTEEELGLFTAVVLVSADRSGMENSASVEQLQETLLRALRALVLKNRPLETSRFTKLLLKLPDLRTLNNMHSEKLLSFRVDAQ
T cruzi repl: T. cruzi replication inhibition; T. cruzi beta-gal in NIH3T3, luminescence, 90 h; 300,000 compounds, 1.4% hits; AID 1885; inhibition, % (no concentration beside the values);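 active = mean inhibition across valid replicates above about 55%, limit read from the data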;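 note: signal also drops with host cell toxicity which is not excluded here; higher percent means less beta-gal luminescence so fewer parasites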
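Test system: β-gal T. cruzi (Tulahuen C4) inside NIH/3T3 cells / Quantity: 5,000 cells/well / Measured by: luminescence from GalScreen with 0.05% NP40, read after 60 min / Medium: DMEM plus 2% FBS / Measure: parasite load inhibition, % / Reagent: Tulahuen C4 trypomastigotes, 5000/well / Schedule: co-culture of at least 90 h after 3 h attachment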
H9c2 TAG inh: inhibitors of triacylglycerol accumulation. H9c2 cells, Nile Red lipid (TAG) fluorescence; cells loaded with 200 µM oleic acid. inhibition, % at 12.5 µM. 230,000 compounds, 0.66% hits. AID 651582;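 active = pattern-corrected inhibition of lipid staining of at least 50% with the nuclear-stain viability signal not falling by more than 50%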
PG9 binder conf: confirmation of small molecules binding HIV-1 gp120 antibody PG9; inhibition, % at 6.7 µM; TR-FRET PG9 antibody binding, biochemical; shares compounds with PG9 binder; 1,500 compounds, 90% hits; in the data active = inhibition above about 9%
PGV04 Ab binding: binds control antibody PGV04 in PG9 binder counter-screen; inhibition, % at 6.7 µM; TR-FRET PGV04 antibody-gp120 binding, biochemical; 1,500 compounds, 95% hits; shares compounds with PG9 binder; AID 651604; in the data active = inhibition above about 9.5%
Numbers stand for hits; i = inactive; nt = not tested or not shown.

SMILES	MIN6 prolif	PG9 binder	hiPSC survival	Rev-erbA mod	T cruzi repl	H9c2 TAG inh	PG9 binder conf	PGV04 Ab binding
CCN(CC(=O)NCc1cccs1)C(=O)c1ccc(NS(=O)(=O)c2cccc([N+](=O)[O-])c2)cc1	i	i	i	i	i	i	nt	nt
O=C(Nc1nc(-c2ccccc2)nc2ccccc12)c1ccc(F)cc1	i	11	i	i	i	nt	16	27
O=C(COC(=O)c1ccccc1C(=O)OCC(=O)NCCc1c[nH]c2ccccc12)NCCc1c[nH]c2ccccc12	i	i	i	i	i	i	nt	nt
Cc1sc2ncnc(N3CCC(C(=O)Nc4ccccc4C(C)(C)C)CC3)c2c1C	i	13	i	i	i	i	17	21
Cc1ccnc(N2CCCC(C(=O)Nc3ccc(C)c(C)c3)C2)n1 (stereo unspecified)	i	39	i	i	i	nt	31	42
CCC(=O)c1cn(CC(=O)Nc2ccc(C)cc2)c2ccccc12	i	11	i	i	i	nt	13	18
Cc1nonc1NC(=O)CSc1nc2ccc(Cl)cc2[nH]1	i	i	i	i	i	nt	nt	nt
Cc1ccc2nc(SCC(=O)NCc3ccco3)c(C#N)cc2c1	i	13	i	i	i	i	11	18
Cc1ccccc1NC(=O)Nc1nc2ccc(S(C)(=O)=O)cc2s1	i	11	i	i	i	nt	12	28
CN(NC(=O)C(C)(C)C)c1nc(-c2ccccc2)nnc1C(F)(F)F	i	i	i	i	i	i	nt	nt
CCN1CCN(C(=O)C2CCN(S(=O)(=O)c3ccc(Br)cc3)CC2)CC1	i	i	i	i	i	i	nt	nt
CC1(C)Cc2nc3oc4c(=S)nc[nH]c4c3cc2CO1	i	19	i	i	i	i	11	12
COc1ccc(CCn2c(SCC(=O)Nc3cc(C)on3)nc3ccsc3c2=O)cc1OC	i	36	i	i	nt	nt	46	56
CCCN1C(=O)C2(C(C(=O)c3ccc(C)o3)=C(O)C(=O)N2CCCOC)c2ccccc21 (stereo unspecified)	i	9.2	i	i	i	i	18	22
Cc1cc(/C=N/NC(=O)CC#N)c(C)n1-c1ccc([N+](=O)[O-])cc1	i	i	i	i	i	i	nt	nt
CCn1c(=O)cc(OCC(=O)Nc2nc(C)cs2)c2ccccc21	i	13	i	i	i	i	30	49
C=CCn1c(SCC(=O)Nc2ccc(-c3nc4ccc(C)cc4s3)cc2)nnc1-c1ccccc1	nt	9.6	i	i	i	nt	13	27
O=C(O)Cn1c2c(c3ccccc31)CSc1ccc(Cl)cc1-2	nt	17	i	i	i	nt	10	14
Cc1ccc(NC(=O)Cn2cc(C(=O)C3CC3)c3ccccc32)cc1	i	10	i	i	i	nt	i	11
Cc1ccc(S(=O)(=O)N(C)Cc2cc3cc(C)ccc3[nH]c2=O)cc1	i	17	i	i	i	nt	28	44
Cc1cccc(C)c1NC(=O)c1cn(-c2ccccc2)nc1-c1ccccc1	i	i	i	i	i	nt	nt	nt
Cc1ccc(-c2cc(C(=O)NCc3cnn(C)c3)c3cc(Br)ccc3n2)cc1	i	11	i	i	i	nt	i	58
CCn1c(=S)[nH]c2scc(-c3cccs3)c2c1=O	nt	11	i	i	i	i	i	11
OCCNC(=S)NCCc1ccccc1	i	i	i	i	i	nt	nt	nt
COc1ccc(Sc2nnc(Cc3ccccc3)c3ccccc23)cc1	i	i	i	i	i	nt	nt	nt
SMILES	MIN6 prolif	PG9 binder	hiPSC survival	Rev-erbA mod	T cruzi repl	H9c2 TAG inh	PG9 binder conf	PGV04 Ab binding
O=C(NCCCc1ccccc1)c1cccc([N+](=O)[O-])c1	i	i	i	i	i	nt	nt	nt
CN(C)C1(CNC(=O)CC(NC(=O)c2ccccc2Cl)c2ccccc2)CCCCC1 (stereo unspecified)	i	17	i	i	i	nt	8.9	9.6
O=C(COc1ccc2c3c(c(=O)oc2c1)CCC3)Nc1ccc(CCO)cc1	i	i	i	i	i	nt	nt	nt
O=C(CSc1nnc2ccccn12)Nc1cccc(-c2nc3ccccc3s2)c1	i	8.9	i	i	i	nt	13	25
Cc1csc(NC(=O)COc2ccc3c(C)cc(=O)oc3c2)n1	i	15	i	i	i	nt	21	30
CCOc1ccc(NC(=O)Nc2nc3ccc(S(C)(=O)=O)cc3s2)cc1	i	14	i	i	i	i	19	22
COc1ccc(S(=O)(=O)N2CCC(C)CC2)cc1N(C)S(=O)(=O)c1ccccc1	i	i	i	i	i	i	nt	nt
CCOC(=O)C(C)(C)N(Cc1ccc(Cl)cc1)S(=O)(=O)c1ccc(Cl)c([N+](=O)[O-])c1	i	nt	nt	nt	i	nt	nt	nt
Cc1ccc2c(c1)N(C(=O)CCC(=O)NCCCN1CCN(C)CC1)CCO2	i	i	i	i	i	i	nt	nt
O=C(C/C=N\O)Nc1ccc(Oc2ccccc2)cc1	i	i	i	i	i	i	nt	nt
Cc1ccc(S(=O)(=O)NCc2ccncc2)cc1C(=O)NCC(C)C	i	i	i	i	i	i	nt	nt
Cc1ccc(S(=O)(=O)N2CCC(C(=O)N3CCN(Cc4ccccc4)CC3)CC2)cc1	i	i	i	i	nt	nt	nt	nt
Cc1nn(C)cc1CN(C)C(=O)c1cc(-c2ccccc2)nc2ccc(Br)cc12	i	13	i	i	i	i	21	26
O=C(CCCN1C(=O)c2cccc3cccc(c23)C1=O)N1CCN(c2ccc(F)cc2)CC1	i	i	i	i	i	i	nt	nt
CCSCc1nnc(SCC(=O)Nc2nccs2)n1CC	i	i	i	i	i	i	nt	nt
CCN1CCN(c2nc(-c3ccccc3)nc3ccccc23)CC1	i	i	i	i	i	nt	nt	nt
Cc1ccccc1-c1noc(-c2ccc(O)cc2)n1	i	i	i	nt	i	nt	nt	nt
Cn1cc(CNC(=O)c2cc(-c3ccccc3)nc3ccc(Br)cc23)cn1	i	11	i	i	i	nt	14	20
CC(C)(C)c1ccc(CNc2nc(-c3ccccn3)nnc2-c2ccccc2)cc1	nt	nt	nt	i	nt	nt	nt	nt
C=CCOc1ccccc1CNc1cccc(F)c1	i	i	i	i	i	nt	nt	nt
Fc1ccc(C2CCNCC2COc2ccc3c(c2)OCO3)cc1 (stereo unspecified)	i	i	i	i	i	nt	nt	nt
Cc1ccc(C(=O)N2CCCC(Nc3ccc(C)c(C)c3)C2)c(=O)[nH]1 (stereo unspecified)	i	i	i	i	i	i	nt	nt
Cc1ccccc1CNC(=O)Cc1cccs1	i	i	i	i	i	nt	nt	nt
Cc1ccc(CNC(=O)CSc2nc(C)cc(C)c2C#N)cc1	i	58	i	i	i	i	39	45
